Measured values as given in the RNAGym collection of RNA variant scans (doi:10.1002/anie.201605470).

B1: Osa-1-4 twister ribozyme (parent)
chain: CCGCCUAACACUGCCAAUGCCGGUCCCAAGCCCGGAUAAAAGUGGAGGGGGCGG

Variants of: B1
Test: self-cleavage, relative activity (ratio to wild type); higher = more cleavage; co-transcriptional
In short: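 A DNA template for a 54-nucleotide Oryza sativa twister ribozyme was synthesised with 97 % wild-type base and 1 % of each other base at the 48 positions downstream of the cleavage site. It was transcribed in vitro for 2 h at 37 °C, allowing co-transcriptional self-cleavage, then reverse-transcribed with a template-switching oligonucleotide, PCR-amplified and deep-sequenced. Cleavage status was scored from reads with or without upstream sequence. Relative activity is fraction cleaved normalised to wild type.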

Row | Variant | self-cleavage
1 | CCGCCUAACACUGCCAAUCCCGGUCCCAAGCCCGGAUAAAAGUGGAUGGGGCGG | 0.04
2 | CCGCCUAACACUGCCAAUCCCGGUCCCAAGCCCGGAUAAAAGUGGAGAGGGCGG | 0.02
3 | CCGCCUAACACUGCCAAUCCCGGUCCCAAGCCCGGAUAAAAGUGGAGCGGGCGG | 0.02
4 | CCGCCUAACACUGCCAAUCCCGGUCCCAAGCCCGGAUAAAAGUGGAGUGGGCGG | 0.03
5 | CCGCCUAACACUGCCAAUCCCGGUCCCAAGCCCGGAUAAAAGUGGAGGAGGCGG | 0.04
6 | CCGCCUAACACUGCCAAUCCCGGUCCCAAGCCCGGAUAAAAGUGGAGGCGGCGG | 0.03
7 | CCGCCUAACACUGCCAAUCCCGGUCCCAAGCCCGGAUAAAAGUGGAGGUGGCGG | 0.04
8 | CCGCCUAACACUGCCAAUCCCGGUCCCAAGCCCGGAUAAAAGUGGAGGGAGCGG | 0.24
9 | CCGCCUAACACUGCCAAUCCCGGUCCCAAGCCCGGAUAAAAGUGGAGGGCGCGG | 0.06
10 | CCGCCUAACACUGCCAAUCCCGGUCCCAAGCCCGGAUAAAAGUGGAGGGUGCGG | 0.07
11 | CCGCCUAACACUGCCAAUCCCGGUCCCAAGCCCGGAUAAAAGUGGAGGGGACGG | 0.08
12 | CCGCCUAACACUGCCAAUCCCGGUCCCAAGCCCGGAUAAAAGUGGAGGGGCCGG | 0.03
13 | CCGCCUAACACUGCCAAUCCCGGUCCCAAGCCCGGAUAAAAGUGGAGGGGUCGG | 0.04
14 | CCGCCUAACACUGCCAAUCCCGGUCCCAAGCCCGGAUAAAAGUGGAGGGGGCAG | 0.06
15 | CCGCCUAACACUGCCAAUCCCGGUCCCAAGCCCGGAUAAAAGUGGAGGGGGCCG | 0.04
16 | CCGCCUAACACUGCCAAUCCCGGUCCCAAGCCCGGAUAAAAGUGGAGGGGGCUG | 0.05
17 | CCGCCUAACACUGCCAAUCCCGGUCCCAAGCCCGGAUAAAAGUGGAGGGGGCGA | 0.11
18 | CCGCCUAACACUGCCAAUCCCGGUCCCAAGCCCGGAUAAAAGUGGAGGGGGCGC | 0.06
19 | CCGCCUAACACUGCCAAUCCCGGUCCCAAGCCCGGAUAAAAGUGGAGGGGGCGU | 0.4
20 | CCGCCUAACACAGCCAAUCCCGGUCCCAAGCCCGGAUAAAAGUGGAGGGGGCGG | 0.04
21 | CCGCCUAACACCGCCAAUCCCGGUCCCAAGCCCGGAUAAAAGUGGAGGGGGCGG | 0.04
22 | CCGCCUAACACGGCCAAUCCCGGUCCCAAGCCCGGAUAAAAGUGGAGGGGGCGG | 0.06
23 | CCGCCUAACACUGCCAAACCCGGUCCCAAGCCCGGAUAAAAGUGGAGGGGGCGG | 0.66
24 | CCGCCUAACACUGCCAACCCCGGUCCCAAGCCCGGAUAAAAGUGGAGGGGGCGG | 0.39
25 | CCGCCUAACACUGCCAAGCCCGGUCCCAAGCCCGGAUAAAAGUGGAGGGGGCGG | 0.91

Row | Variant | self-cleavage
26 | CCGCCUAACACUGCCAAUCCCGGACCCAAGCCCGGAUAAAAGUGGAGGGGGCGG | 0.04
27 | CCGCCUAACACUGCCAAUCCCGGCCCCAAGCCCGGAUAAAAGUGGAGGGGGCGG | 0.04
28 | CCGCCUAACACUGCCAAUCCCGGGCCCAAGCCCGGAUAAAAGUGGAGGGGGCGG | 0.04
29 | CCGCCUAACACUGCCAAUCCCGGUCCCAAGCCCGGAAAAAAGUGGAGGGGGCGG | 0.46
30 | CCGCCUAACACUGCCAAUCCCGGUCCCAAGCCCGGACAAAAGUGGAGGGGGCGG | 0.64
31 | CCGCCUAACACUGCCAAUCCCGGUCCCAAGCCCGGAGAAAAGUGGAGGGGGCGG | 0.24
32 | CCGCCUAACACUGCCAAUCCCGGUCCCAAGCCCGGAUAAAAGAGGAGGGGGCGG | 0.07
33 | CCGCCUAACACUGCCAAUCCCGGUCCCAAGCCCGGAUAAAAGCGGAGGGGGCGG | 0.05
34 | CCGCCUAACACUGCCAAUCCCGGUCCCAAGCCCGGAUAAAAGGGGAGGGGGCGG | 0.07
35 | CCGCCUAACACUGCCAAUUCCGGUCCCAAGCCCGGAUAAAAGUGGAGGGGGCGG | 0.57
36 | CCGCCUAACACUGCCAAUUCCAGUCCCAAGCCCGGAUAAAAGUGGAGGGGGCGG | 0.32
37 | CCGCCUAACACUGCCAAUUCCCGUCCCAAGCCCGGAUAAAAGUGGAGGGGGCGG | 0.05
38 | CCGCCUAACACUGCCAAUUCCUGUCCCAAGCCCGGAUAAAAGUGGAGGGGGCGG | 0.12
39 | CCGCCUAACACUGCCAAUUCCGAUCCCAAGCCCGGAUAAAAGUGGAGGGGGCGG | 0.07
40 | CCGCCUAACACUGCCAAUUCCGCUCCCAAGCCCGGAUAAAAGUGGAGGGGGCGG | 0.04
41 | CCGCCUAACACUGCCAAUUCCGUUCCCAAGCCCGGAUAAAAGUGGAGGGGGCGG | 0.04
42 | CCGCCUAACACUGCCAAUUCCGGUCCCAAACCCGGAUAAAAGUGGAGGGGGCGG | 0.05
43 | CCGCCUAACACUGCCAAUUCCGGUCCCAACCCCGGAUAAAAGUGGAGGGGGCGG | 0.05
44 | CCGCCUAACACUGCCAAUUCCGGUCCCAAUCCCGGAUAAAAGUGGAGGGGGCGG | 0.04
45 | CCGCCUAACACUGCCAAUUCCGGUCCCAAGCCCAGAUAAAAGUGGAGGGGGCGG | 0.52
46 | CCGCCUAACACUGCCAAUUCCGGUCCCAAGCCCCGAUAAAAGUGGAGGGGGCGG | 0.2
47 | CCGCCUAACACUGCCAAUUCCGGUCCCAAGCCCUGAUAAAAGUGGAGGGGGCGG | 0.3
48 | CCGCCUAACACUGCCAAUUCCGGUCCCAAGCCCGAAUAAAAGUGGAGGGGGCGG | 0.21
49 | CCGCCUAACACUGCCAAUUCCGGUCCCAAGCCCGCAUAAAAGUGGAGGGGGCGG | 0.6
50 | CCGCCUAACACUGCCAAUUCCGGUCCCAAGCCCGUAUAAAAGUGGAGGGGGCGG | 0.76

Row | Variant | self-cleavage
51 | CCGCCUAACACUGCCAAUUCCGGUCCCAAGCCCGGAUAAAAAUGGAGGGGGCGG | 0.06
52 | CCGCCUAACACUGCCAAUUCCGGUCCCAAGCCCGGAUAAAACUGGAGGGGGCGG | 0.06
53 | CCGCCUAACACUGCCAAUUCCGGUCCCAAGCCCGGAUAAAAUUGGAGGGGGCGG | 0.04
54 | CCGCCUAACACUGCCAAUUCCGGUCCCAAGCCCGGAUAAAAGUAGAGGGGGCGG | 0.1
55 | CCGCCUAACACUGCCAAUUCCGGUCCCAAGCCCGGAUAAAAGUCGAGGGGGCGG | 0.34
56 | CCGCCUAACACUGCCAAUUCCGGUCCCAAGCCCGGAUAAAAGUUGAGGGGGCGG | 0.19
57 | CCGCCUAACACUGCCAAUUCCGGUCCCAAGCCCGGAUAAAAGUGAAGGGGGCGG | 0.03
58 | CCGCCUAACACUGCCAAUUCCGGUCCCAAGCCCGGAUAAAAGUGCAGGGGGCGG | 0.04
59 | CCGCCUAACACUGCCAAUUCCGGUCCCAAGCCCGGAUAAAAGUGUAGGGGGCGG | 0.04
60 | CCGCCUAACACUGCCAAUUCCGGUCCCAAGCCCGGAUAAAAGUGGAAGGGGCGG | 0.04
61 | CCGCCUAACACUGCCAAUUCCGGUCCCAAGCCCGGAUAAAAGUGGACGGGGCGG | 0.04
62 | CCGCCUAACACUGCCAAUUCCGGUCCCAAGCCCGGAUAAAAGUGGAUGGGGCGG | 0.04
63 | CCGCCUAACACUGCCAAUUCCGGUCCCAAGCCCGGAUAAAAGUGGAGAGGGCGG | 0.04
64 | CCGCCUAACACUGCCAAUUCCGGUCCCAAGCCCGGAUAAAAGUGGAGCGGGCGG | 0.03
65 | CCGCCUAACACUGCCAAUUCCGGUCCCAAGCCCGGAUAAAAGUGGAGUGGGCGG | 0.04
66 | CCGCCUAACACUGCCAAUUCCGGUCCCAAGCCCGGAUAAAAGUGGAGGAGGCGG | 0.04
67 | CCGCCUAACACUGCCAAUUCCGGUCCCAAGCCCGGAUAAAAGUGGAGGCGGCGG | 0.04
68 | CCGCCUAACACUGCCAAUUCCGGUCCCAAGCCCGGAUAAAAGUGGAGGUGGCGG | 0.03
69 | CCGCCUAACACUGCCAAUUCCGGUCCCAAGCCCGGAUAAAAGUGGAGGGAGCGG | 0.59
70 | CCGCCUAACACUGCCAAUUCCGGUCCCAAGCCCGGAUAAAAGUGGAGGGCGCGG | 0.1
71 | CCGCCUAACACUGCCAAUUCCGGUCCCAAGCCCGGAUAAAAGUGGAGGGUGCGG | 0.21
72 | CCGCCUAACACUGCCAAUUCCGGUCCCAAGCCCGGAUAAAAGUGGAGGGGACGG | 0.15
73 | CCGCCUAACACUGCCAAUUCCGGUCCCAAGCCCGGAUAAAAGUGGAGGGGCCGG | 0.07
74 | CCGCCUAACACUGCCAAUUCCGGUCCCAAGCCCGGAUAAAAGUGGAGGGGUCGG | 0.08
75 | CCGCCUAACACUGCCAAUUCCGGUCCCAAGCCCGGAUAAAAGUGGAGGGGGCAG | 0.1

Row | Variant | self-cleavage
76 | CCGCCUAACACUGCCAAUUCCGGUCCCAAGCCCGGAUAAAAGUGGAGGGGGCCG | 0.06
77 | CCGCCUAACACUGCCAAUUCCGGUCCCAAGCCCGGAUAAAAGUGGAGGGGGCUG | 0.09
78 | CCGCCUAACACUGCCAAUUCCGGUCCCAAGCCCGGAUAAAAGUGGAGGGGGCGA | 0.16
79 | CCGCCUAACACUGCCAAUUCCGGUCCCAAGCCCGGAUAAAAGUGGAGGGGGCGC | 0.1
80 | CCGCCUAACACUGCCAAUUCCGGUCCCAAGCCCGGAUAAAAGUGGAGGGGGCGU | 0.54
81 | CCGCCUAACACAGCCAAUUCCGGUCCCAAGCCCGGAUAAAAGUGGAGGGGGCGG | 0.07
82 | CCGCCUAACACCGCCAAUUCCGGUCCCAAGCCCGGAUAAAAGUGGAGGGGGCGG | 0.05
83 | CCGCCUAACACGGCCAAUUCCGGUCCCAAGCCCGGAUAAAAGUGGAGGGGGCGG | 0.09
84 | CCGCCUAACACUGCCAAAUCCGGUCCCAAGCCCGGAUAAAAGUGGAGGGGGCGG | 0.11
85 | CCGCCUAACACUGCCAACUCCGGUCCCAAGCCCGGAUAAAAGUGGAGGGGGCGG | 0.36
86 | CCGCCUAACACUGCCAAGUCCGGUCCCAAGCCCGGAUAAAAGUGGAGGGGGCGG | 0.33
87 | CCGCCUAACACUGCCAAUUCCGGACCCAAGCCCGGAUAAAAGUGGAGGGGGCGG | 0.05
88 | CCGCCUAACACUGCCAAUUCCGGCCCCAAGCCCGGAUAAAAGUGGAGGGGGCGG | 0.07
89 | CCGCCUAACACUGCCAAUUCCGGGCCCAAGCCCGGAUAAAAGUGGAGGGGGCGG | 0.07
90 | CCGCCUAACACUGCCAAUUCCGGUCCCAAGCCCGGAAAAAAGUGGAGGGGGCGG | 0.15
91 | CCGCCUAACACUGCCAAUUCCGGUCCCAAGCCCGGACAAAAGUGGAGGGGGCGG | 0.84
92 | CCGCCUAACACUGCCAAUUCCGGUCCCAAGCCCGGAGAAAAGUGGAGGGGGCGG | 0.53
93 | CCGCCUAACACUGCCAAUUCCGGUCCCAAGCCCGGAUAAAAGAGGAGGGGGCGG | 0.11
94 | CCGCCUAACACUGCCAAUUCCGGUCCCAAGCCCGGAUAAAAGCGGAGGGGGCGG | 0.07
95 | CCGCCUAACACUGCCAAUUCCGGUCCCAAGCCCGGAUAAAAGGGGAGGGGGCGG | 0.09
96 | CCGCCUAACACUGCCAAUGACGGUCCCAAGCCCGGAUAAAAGUGGAGGGGGCGG | 0.86
97 | CCGCCUAAAACUGCCAAUGACGGUCCCAAGCCCGGAUAAAAGUGGAGGGGGCGG | 0.29
